Data set [1] deals with T1, Bile acid receptor (Homo sapiens) (UniProt Q96RI1).
T1 sequence (whole entry): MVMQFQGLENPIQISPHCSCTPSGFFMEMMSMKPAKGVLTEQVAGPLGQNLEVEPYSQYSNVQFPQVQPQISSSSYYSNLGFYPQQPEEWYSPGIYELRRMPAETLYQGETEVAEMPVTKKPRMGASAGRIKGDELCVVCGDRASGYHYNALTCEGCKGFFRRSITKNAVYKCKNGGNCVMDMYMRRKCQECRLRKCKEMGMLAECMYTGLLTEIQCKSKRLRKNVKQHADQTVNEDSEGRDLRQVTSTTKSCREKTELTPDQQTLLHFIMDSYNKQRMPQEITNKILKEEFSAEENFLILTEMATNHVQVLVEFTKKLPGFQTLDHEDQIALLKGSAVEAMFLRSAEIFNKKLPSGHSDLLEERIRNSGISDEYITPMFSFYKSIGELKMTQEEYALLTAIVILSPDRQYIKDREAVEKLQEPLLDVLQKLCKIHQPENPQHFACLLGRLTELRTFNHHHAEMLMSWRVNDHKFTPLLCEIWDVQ
The experiment in a line: Agonist activity at FXR in human HepG2 cells assessed as induction of IBABP mrNA expression at 0.3 uM by quantitative PCR method. Format: cell-based.

Data set [2] concerns the target T1, Bile acid receptor (Homo sapiens). Description: Agonist activity at FXR in human HepG2 cells assessed as induction of BSEP mrNA expression at 1 uM by quantitative PCR method. In kind it is cell-based. In short, it runs like this:
(§1)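 HepG2 cells were seeded at 2 × 10⁶ per well. After 24 h they were switched to MEM with 1% charcoal-stripped FCS, and 24 h later dosed with compound (0.1, 0.3, 1, 3, 10 μM; 0.1% DMSO final) for 24 h. Total RNA was reverse transcribed and analysed by qPCR, GAPDH-normalized, ΔΔCt method. Samples were run in duplicate in ≥4 independent experiments.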

For data set [3] the target is unchanged. Description: Agonist activity at FXR in human HepG2 cells assessed as induction of IBABP mrNA expression at 1 uM by quantitative PCR method. Format: cell-based.
Data set [4] can be described thus: Aqueous solubility of the compound. In kind it is physicochemical. Conditions: water (aqueous).
Data set [5] deals with T1, Bile acid receptor (Homo sapiens). The experiment in a line: Agonist activity at FXR in human HepG2 cells assessed as induction of BSEP mrNA expression at 3 uM by quantitative PCR method. Format: cell-based. Summed up:
as §1

Data set [6] relates to HeLa. Description: Cytotoxicity against human HeLa cells assessed as compound concentration causing reduction in cell viability by reporter gene assay. Format: cell-based. In general terms: A reporter such as luciferase makes a cellular process visible.
In data set [7] the target is T1, Bile acid receptor (Homo sapiens). The experiment in a line: Agonist activity at FXR in human HepG2 cells assessed as induction of CYP7A1 mrNA expression at 3 uM by quantitative PCR method. In kind it is cell-based. In short, it runs like this: as §1
The target is the same in data set [8]. The experiment in a line: Agonist activity at FXR in human HepG2 cells assessed as induction of BSEP mrNA expression at 0.3 uM by quantitative PCR method. In kind it is cell-based. Summed up:
as §1

The target is the same in data set [9]. Description: Agonist activity at FXR in human HepG2 cells assessed as induction of CYP7A1 mrNA expression at 0.1 uM by quantitative PCR method. In kind it is cell-based. Summed up:
as §1

The target of data set [10] is T2, Bile acid receptor (Homo sapiens, UniProt Q96RI1).
T2 sequence (Q96RI1 whole entry): T1 sequence (whole entry)
The experiment in a line: Agonist activity at human FXR expressed in human HeLa cells assessed as receptor activation by BSEP promoter-driven firefly luciferase reporter gene assay. Conditions: read-out: EC50. In kind it is cell-based.

Data set [11] is filed under the species Homo sapiens. The experiment in a line: Selectivity index, ratio of EC50 for GAL4-tagged PPARalpha (unknown origin) to EC50 for human FXR.
Data set [12] deals with T1, Bile acid receptor (Homo sapiens). Description: Agonist activity at FXR in human HepG2 cells assessed as induction of SHP mrNA expression at 3 uM by quantitative PCR method. Format: cell-based. Summed up: as §1
Data set [13] deals with T3, G-protein coupled bile acid receptor 1 (Homo sapiens, UniProt Q8TDU6).
T3 sequence (Q8TDU6 whole entry): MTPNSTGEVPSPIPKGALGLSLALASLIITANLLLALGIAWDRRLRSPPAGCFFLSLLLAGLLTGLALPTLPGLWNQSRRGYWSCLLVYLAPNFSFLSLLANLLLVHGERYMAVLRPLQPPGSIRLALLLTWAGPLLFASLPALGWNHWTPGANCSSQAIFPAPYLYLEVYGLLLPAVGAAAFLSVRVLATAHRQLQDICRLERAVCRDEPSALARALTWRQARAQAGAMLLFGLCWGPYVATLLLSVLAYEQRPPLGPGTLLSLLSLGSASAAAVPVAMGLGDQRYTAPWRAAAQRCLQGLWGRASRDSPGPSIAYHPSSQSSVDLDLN
Description: Activity at TGR5 in human NCI-H716 cells assessed as effect on intracellular cAMP accumulation incubated for 60 mins by HTR-FRET assay. Format: functional, cell-based. In short, it runs like this: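 NCI-H716 cells on Matrigel-coated plates were stimulated 24 h after plating with increasing compound concentrations for 60 min at 37 °C in OptiMEM containing 1 mM IBMX. Intracellular cAMP was read by HTRF (Lance kit).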
Background: Cyclic AMP is a second messenger, typically raised through Gs and lowered through Gi signalling.

Data set [14] concerns the target T1, Bile acid receptor (Homo sapiens). The experiment in a line: Agonist activity at FXR in human HepG2 cells assessed as induction of CYP7A1 mrNA expression at 1 uM by quantitative PCR method. Format: cell-based. Summed up: as §1
Data set [15] deals with HepG2. Description: Cytotoxicity against human HepG2 cells assessed as compound concentration causing reduction in cell viability by WST1 assay. In kind it is cell-based. In short, it runs like this:
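WST-1 viability in HepG2 cells (3 × 10⁴ per well) in DMEM with 1% FCS, after 48 h exposure to 1, 10, 30 and 100 μM compound. Controls were Revlotron 100 μM (positive) and zileuton 100 μM or DMEM/1% DMSO (negative). WST reagent was added for 45 min and absorbance read at 450/620 nm; untreated set as 100%. Three repeats in triplicate.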

The species named for data set [16] is Homo sapiens. The experiment in a line: Selectivity index, ratio of EC50 for GAL4-tagged PPARgamma (unknown origin) to EC50 for human FXR.
Data set [17] has as its system HepG2. Description: Cytotoxicity against human HepG2 cells assessed as compound concentration causing reduction in cell viability by LDH release assay. In kind it is cell-based. Summed up: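 HepG2 cells were plated at 3 × 10⁴ per well. After 24 h they were switched to DMEM with 1% FCS and treated for 48 h; 2% Triton X-100 added 2 h before reading served as 100%. LDH reagent was added to the supernatant for 20 min and absorbance read at 490/690 nm. Triplicates, ≥3 independent repeats.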

≈ marks a conversion by molar mass, not a printed value.

Usually solubility stands for how much of the substance goes into solution per volume. Higher therefore signals a readily soluble substance. What is called EC50 is the concentration giving half of the maximal effect. For `COc1ccc(C(=O)Nc2cccc(C(=O)O)c2)c(NC(=O)c2ccc(C(C)(C)C)cc2)c1`, the Activity in [1] is 145%; in [2], 319%; in data set [3] it was 161%; in data set [5] it was 326%; in data set [6], “>= 30 uM”; in [7], 67%. For the same compound, the Activity in data set [8] was 300%; in data set [9], 52%; in [12], 185%; in data set [14], 55%; in data set [15], “>= 30 uM”; in data set [17] it was “>= 30 uM”. In [4], this compound had a solubility of 2.6 µg/mL (≈ 5.82 µM). Moreover, the EC50 turned out to be 0.008 µM in [10] and 30 µM in data set [13]. Further, the Ratio EC50 in data set [11] is above 1000; in [16], 375.

These data come from ChEMBL document CHEMBL3351394 (J Med Chem, 2014).
